Results from ChEMBL document CHEMBL3877264, “Quinolidene-rhodanine conjugates: Facile synthesis and biological evaluation” (Eur J Med Chem, 2017).
≈ marks a conversion by molar mass, not a printed value.

Tests used:
Escherichia coli [1] = assay: Growth inhibition of Escherichia coli NCIM 2688 at 3 ug/ml measured after 8 hrs relative to control; format: functional; settings: NCIM 2688, 8 h, read-out: GI
Summary of the method: (§1)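 Bacteria grown in LB at 37 °C and 180 rpm to OD 1. Compounds added to wells, then 0.1% inoculum of 1 OD culture (620 nm). Growth read as OD at 620 nm after 8 h for gram-negative and after 12 h for gram-positive strains.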

[2] = Selectivity index, ratio of GI50 for human HeLa cells to MIC for Mycobacterium tuberculosis H37Ra ATCC 25177 at dormant stage; format: toxicity, cell-based; settings: read-out: Selectivity Index
Summary of the method: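 SI is the cell-line GI50 divided by the dormant-stage mycobacterial MIC. […] THP-1 macrophages were PMA-differentiated for 24 h.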

[3] = Cytotoxicity against human PANC1 cells measured after 48 hrs by MTT assay; format: toxicity, cell-based, PANC-1
[4] = test system: Mycobacterium tuberculosis; assay: Growth inhibition of Mycobacterium tuberculosis H37Ra ATCC 25177 at dormant stage at 6.25 ug/ml measured after 12 days by XTT dye based two fold dilution method relative to control; format: functional; settings: H37Ra ATCC 25177, 288 h, read-out: GI
Summary of the method: (§2)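 MTB H37Ra was grown in Dubos medium, then exposed in Mycobacterium pheli minimal medium (pH 6.6) to compounds dissolved in DMSO. The assay ended on day 8 (active) or day 12 (dormant). Viable cells were measured by XTT reduction menadione assay at 470 nm, blank-corrected, relative to vehicle control. Triplicates were expressed as mean ± SD. MIC came from dose-response curves.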

[5] = test system: Mycobacterium tuberculosis; assay: Growth inhibition of Mycobacterium bovis BCG ATCC 35743 at dormant stage at 30 ug/ml measured after 12 days by nitrate reductase dye based two fold dilution method relative to control; format: functional; settings: BCG str. ATCC 35743, 288 h, read-out: GI
Summary of the method: (§3)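 M. bovis BCG was grown in Dubos medium and assayed in Mycobacterium pheli minimal medium (pH 6.6), with compounds from DMSO stocks. Incubation lasted 8 days for active and 12 days for dormant cultures. Viability was read by nitrate reductase at 540 nm against cell-free blanks, with vehicle set as 100% growth. Primary screen was at 30, 10 and 3 µg/ml, in triplicate, mean ± SD. MIC was taken from dose-response curves.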

[6] = test system: Mycobacterium tuberculosis; assay: Growth inhibition of Mycobacterium tuberculosis H37Ra ATCC 25177 at active stage at 50 ug/ml measured after 8 days by XTT dye based two fold dilution method relative to control; format: functional; settings: H37Ra ATCC 25177, 192 h, read-out: GI; summary of the method: as §2
Bacillus subtilis = assay: Growth inhibition of Bacillus subtilis NCIM 2079 at 10 ug/ml measured after 12 hrs relative to control; format: functional; settings: NCIM 2079, 12 h, read-out: GI; summary of the method: as §1
[7] = test system: Mycobacterium tuberculosis; assay: Growth inhibition of Mycobacterium bovis BCG ATCC 35743 at dormant stage at 3.13 ug/ml measured after 12 days by nitrate reductase dye based two fold dilution method relative to control; format: functional; settings: BCG str. ATCC 35743, 288 h, read-out: GI; summary of the method: as §3
[8] = Cytotoxicity against human A549 cells measured after 48 hrs by MTT assay; format: toxicity, cell-based
[9] = test system: Mycobacterium tuberculosis; assay: Growth inhibition of Mycobacterium bovis BCG ATCC 35743 at active stage at 0.78 ug/ml measured after 8 days by nitrate reductase dye based two fold dilution method relative to control; format: functional; settings: BCG str. ATCC 35743, 192 h, read-out: GI; summary of the method: as §3
[10] = Cytotoxicity against […]-differentiated human THP1 cells assessed as growth inhibition at 100 ug/ml measured after 48 hrs by MTT assay relative to control; format: toxicity, cell-based, THP-1; settings: read-out: GI
Summary of the method: (§4)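 MTT assay with 48 h compound exposure. THP-1 macrophages made by 24 h PMA treatment. Each concentration tested in triplicate in one experiment. % cytotoxicity = (control−test)/(control−blank)×100, with control = cells + DMSO and blank = medium without cells. IC50 from % survival versus concentration plots.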

[11] = test system: Mycobacterium tuberculosis; assay: Growth inhibition of Mycobacterium bovis BCG ATCC 35743 at active stage at 50 ug/ml measured after 8 days by nitrate reductase dye based two fold dilution method relative to control; format: functional; settings: BCG str. ATCC 35743, 192 h, read-out: GI
[12] = test system: Mycobacterium tuberculosis; assay: Growth inhibition of Mycobacterium bovis BCG ATCC 35743 at dormant stage at 6.25 ug/ml measured after 12 days by nitrate reductase dye based two fold dilution method relative to control; format: functional; settings: BCG str. ATCC 35743, 288 h, read-out: GI; summary of the method: as §3
Staphylococcus aureus [13] = assay: Antibacterial activity against of Staphylococcus aureus NCIM 2010 measured after 12 hrs; format: functional; settings: NCIM 2010, 12 h; summary of the method: as §1
[14] = Antifungal activity against Fusarium oxysporum NCIM 1332 by standard agar method; format: functional
Summary of the method: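 MICs determined by standard agar method; DMSO as solvent control.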

Escherichia coli [15] = assay: Growth inhibition of Escherichia coli NCIM 2688 at 30 ug/ml measured after 8 hrs relative to control; format: functional; settings: NCIM 2688, 8 h, read-out: GI; summary of the method: as §1
[16] = test system: Mycobacterium tuberculosis; assay: Growth inhibition of Mycobacterium tuberculosis H37Ra ATCC 25177 at dormant stage at 25 ug/ml measured after 12 days by XTT dye based two fold dilution method relative to control; format: functional; settings: H37Ra ATCC 25177, 288 h, read-out: GI; summary of the method: as §2
Pseudomonas fluorescens = assay: Antibacterial activity against Pseudomonas fluorescens NCIM 2036 measured after 8 hrs; format: functional; settings: NCIM 2036, 8 h; summary of the method: as §1
Staphylococcus aureus [17] = assay: Growth inhibition of Staphylococcus aureus NCIM 2010 at 10 ug/ml measured after 12 hrs relative to control; format: functional; settings: NCIM 2010, 12 h, read-out: GI; summary of the method: as §1
[18] = test system: Mycobacterium tuberculosis; assay: Growth inhibition of Mycobacterium bovis BCG ATCC 35743 at dormant stage at 10 ug/ml measured after 12 days by nitrate reductase dye based two fold dilution method relative to control; format: functional; settings: BCG str. ATCC 35743, 288 h, read-out: GI; summary of the method: as §3
Escherichia coli [19] = assay: Growth inhibition of Escherichia coli NCIM 2688 at 10 ug/ml measured after 8 hrs relative to control; format: functional; settings: NCIM 2688, 8 h, read-out: GI; summary of the method: as §1
[20] = Cytotoxicity against human THP1 cells assessed as growth inhibition at 100 ug/ml measured after 48 hrs by MTT assay relative to control; format: toxicity, cell-based, THP-1; settings: read-out: GI; summary of the method: as §4
[21] = test system: Mycobacterium tuberculosis; assay: Growth inhibition of Mycobacterium bovis BCG ATCC 35743 at active stage at 100 ug/ml measured after 8 days by nitrate reductase dye based two fold dilution method relative to control; format: functional; settings: BCG str. ATCC 35743, 192 h, read-out: GI
[22] = test system: Mycobacterium tuberculosis; assay: Growth inhibition of Mycobacterium tuberculosis H37Ra ATCC 25177 at dormant stage at 12.5 ug/ml measured after 12 days by XTT dye based two fold dilution method relative to control; format: functional; settings: H37Ra ATCC 25177, 288 h, read-out: GI
Staphylococcus aureus [23] = assay: Growth inhibition of Staphylococcus aureus NCIM 2010 at 30 ug/ml measured after 12 hrs relative to control; format: functional; settings: NCIM 2010, 12 h, read-out: GI; summary of the method: as §1
[24] = test system: Mycobacterium tuberculosis; assay: Growth inhibition of Mycobacterium bovis BCG ATCC 35743 at active stage measured after 8 days by nitrate reductase dye based two fold dilution method; format: functional; settings: BCG str. ATCC 35743, 192 h; summary of the method: as §3
[25] = test system: Mycobacterium tuberculosis; assay: Growth inhibition of Mycobacterium tuberculosis H37Ra ATCC 25177 at dormant stage at 3.13 ug/ml measured after 12 days by XTT dye based two fold dilution method relative to control; format: functional; settings: H37Ra ATCC 25177, 288 h, read-out: GI; summary of the method: as §2
[26] = test system: Mycobacterium tuberculosis; assay: Growth inhibition of Mycobacterium bovis BCG ATCC 35743 at dormant stage at 3 ug/ml measured after 12 days by nitrate reductase dye based two fold dilution method relative to control; format: functional; settings: BCG str. ATCC 35743, 288 h, read-out: GI; summary of the method: as §3
[27] = Cytotoxicity against human HeLa cells at 100 ug/ml assessed as growth inhibition measured after 48 hrs by MTT assay relative to control; format: toxicity, cell-based; settings: read-out: GI
Escherichia coli [28] = assay: Antibacterial activity against Escherichia coli NCIM 2688 measured after 8 hrs; format: functional; settings: NCIM 2688, 8 h; summary of the method: as §1

| SMILES | inhibition of growth at 3 µg/mL (Escherichia coli [1]) [%] | selectivity ratio [2] | GI50 at 48 h [3] [µg/mL] | inhibition of growth at 6.25 µg/mL [4] [%] | inhibition of growth at 30 µg/mL [5] [%] | inhibition of growth at 50 µg/mL [6] [%] | inhibition of growth at 10 µg/mL (Bacillus subtilis) [%] | inhibition of growth at 3.13 µg/mL [7] [%] | GI50 at 48 h [8] [µg/mL] | inhibition of growth at 0.78 µg/mL [9] [%] | inhibition at 48 h, 100 ug/ml [10] [%] | inhibition of growth at 50 µg/mL [11] [%] | inhibition of growth at 6.25 µg/mL [12] [%] | MIC (Staphylococcus aureus [13]) [µg/mL] | MIC [14] [µg/mL] | inhibition of growth at 30 µg/mL (Escherichia coli [15]) [%] | inhibition of growth at 25 µg/mL [16] [%] | MIC (Pseudomonas fluorescens) [µg/mL] | inhibition of growth at 10 µg/mL (Staphylococcus aureus [17]) [%] | inhibition of growth at 10 µg/mL [18] [%] | other results |
| --- | --- | --- | --- | --- | --- | --- | --- | --- | --- | --- | --- | --- | --- | --- | --- | --- | --- | --- | --- | --- | --- |
| O=C1NC(=S)S/C1=C\c1cc2cc(Cl)ccc2nc1Cl | 106 | 15.6 | > 100 | 89.5 | 99.2 | 97.5 | 92.5 | 100 | > 100 | 7.4 | 29.1 | 99.7 | 101 | 2.55 (≈ 7.47 µM) | 100 (≈ 293 µM) | 92.8 | 96.8 | 2.8 (≈ 8.21 µM) | 114 | 99.6 | inhibition of growth at 10 µg/mL (Escherichia coli [19]): 109%; inhibition at 48 h, 100 ug/ml [20]: 28.7%; inhibition of growth at 100 µg/mL [21]: 98.4%; inhibition of growth at 12.5 µg/mL [22]: 70.3%; inhibition of growth at 30 µg/mL (Staphylococcus aureus [23]): 101%; IC50 [24]: 1 µg/mL (≈ 2.93 µM); IC90 [24]: 1.7 µg/mL (≈ 4.98 µM); inhibition of growth at 3.13 µg/mL [25]: 42.4%; inhibition of growth at 3 µg/mL [26]: 99.8%; inhibition at 48 h, 100 ug/ml [27]: 45.5%; MIC (Escherichia coli [28]): 2.44 µg/mL (≈ 7.15 µM) |
| COc1ccc2nc(Cl)c(/C=C3\SC(=S)NC3=O)cc2c1 | 3.11 | 20.8 | > 100 | 27.4 | -6.75 | 101 | 22.7 | -4.93 | > 100 | -67.9 | 30.2 | 97.3 | 89.9 | 7.86 (≈ 23.3 µM) | 125 (≈ 371 µM) | 61.2 | 87.8 | > 30 | 99.8 | -14 | inhibition of growth at 10 µg/mL (Escherichia coli [19]): -36.1%; inhibition at 48 h, 100 ug/ml [20]: 26.3%; inhibition of growth at 100 µg/mL [21]: 86.3%; inhibition of growth at 12.5 µg/mL [22]: 72.7%; inhibition of growth at 30 µg/mL (Staphylococcus aureus [23]): 103%; IC50 [24]: 3.7 µg/mL (≈ 11 µM); IC90 [24]: 5 µg/mL (≈ 14.8 µM); inhibition of growth at 3.13 µg/mL [25]: 4.7%; inhibition of growth at 3 µg/mL [26]: -46.3%; inhibition at 48 h, 100 ug/ml [27]: 31.3%; MIC (Escherichia coli [28]): > 30 µg/mL |
